Values after ≈ are worked out from the molar mass of the structure shown. Active and inactive are the calls of the source. No cut-off for these calls is given here.

Data set [1] in a line: Induction of Pro-apoptosis in human HL-60 cells assessed as increase in apoptotic cells at 10 uM after 48 hrs by Annexin-V/PI-staining based flow cytometry. The class given is functional.
Another data set deals with Emu-TCL1. Put plainly: Induction of apoptosis in mouse Emu-TCL1 cells model of CLL assessed as mitochondrial membrane depolarization at 10 uM after 48 hrs by TMRM dye based flow cytometric analysis. Format: functional, cell-based. The procedure, abridged:
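Splenocytes from Eμ-TCL1 leukaemic mice were treated with 10 μM or DMSO vehicle for 48 h, then TMRM-loaded. Flow cytometry gave the percentage of TMRM-low cells as mean ± SD (n = 3).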

The subject of data set [2] is SCC-4. Put plainly: Cytotoxicity against human SCC-4 cells assessed as reduction in cell viability measured after 48 hrs by alamar blue viability assay. The class given is functional, cell-based. Particulars: SCC-4, 48 h. The procedure, abridged: (§1)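 Oral squamous carcinoma cells were exposed for 48 h to at least 8 increasing concentrations. Viability was read by AlamarBlue. IC50 is the concentration that halves viability, taken as the mean ± SD of at least three independent experiments.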

The test system of another data set is Ca9-22. Nature of the data set: Cytotoxicity against human Ca9-22 cells assessed as reduction in cell viability measured after 48 hrs by alamar blue viability assay. Format: functional, cell-based. Particulars: Ca9-22, 48 h. In short, it runs like this: as §1
Data set [3] deals with SCC-4. Nature of the data set: Induction of apoptosis in human SCC-4 cells assessed as increase in apoptotic cells at 2 uM after 48 hrs by Annexin V-FITC/PI staining based flow cytometry method. Format: functional, cell-based. The procedure, abridged: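 SCC4 cells were treated at 0.5 or 2 μM for 48 h, then stained with Annexin V/PI and analysed by flow cytometry. Data are mean ± SEM of three independent experiments, with an unpaired one-tailed t-test versus vehicle.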

For another data set, the system named is KYSE-520 cell line. Put plainly: Induction of apoptosis in human KYSE520 cells assessed as increase in apoptotic cells at 3 to 10 uM after 72 hrs by Annexin V-FITC/PI staining based flow cytometry method. The class given is functional, cell-based. Particulars: dose 3-10 µM. In short, it runs like this:
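KYSE-520 cells were treated at 3 and 10 μM for 72 h, then analysed by flow cytometry after Annexin V/PI dual staining.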

In the next data set the target is Tubulin (Homo sapiens) (UniProt P68371+Q9H4B7+P0DPH7+P68366+Q13509+Q71U36+P04350+Q3ZCM7+P07437+P68363+Q9BQE3+Q6PEY2+Q13885+Q9BVA1+Q9BUF5). Nature of the data set: Binding affinity to microtubule polymerization (unknown origin) assessed as formation of microtubule at 27.5 uM measured for 2 hrs by plate reader method. Format: protein-complex assay. The procedure, abridged:
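25 μM tubulin in GAB buffer with compound at 27.5 μM or DMSO vehicle; podophyllotoxin 27.5 μM as destabiliser control. Polymerisation started by raising temperature from 4 to 37 °C at time 0; microtubule formation followed as absorbance increase over time.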

Another data set has as its system A549. Put plainly: Cytotoxicity against human A549 cells assessed as inhibition of cell growth measured after 48 hrs by MTT assay. The class given is functional, cell-based. Particulars: A549, 48 h.
A short description of data set [4]: Mutagenicity in Salmonella typhimurium TA100 in presence of rat liver S9 fraction at 0.3 to 60 uM by AMES test. Format: toxicity, subcellular. Particulars: salmonella enterica subsp. enterica serovar typhimurium, s9, 60 µM; dose 0.3-60 µM.
Data set [5] can be described thus: Mutagenicity in Salmonella typhimurium TA100 in absence of rat liver S9 fraction at 0.3 to 60 uM by AMES test. Format: toxicity. To be noted: salmonella enterica subsp. enterica serovar typhimurium, s9, 60 µM; dose 0.3-60 µM.
Data set [6] deals with SCC-4. Nature of the data set: Induction of autophagy in human SCC-4 cells assessed as increase in LC3-II to LC3-I ratio at 10 uM in absence of EBSS measured after 3 hrs by Western blot analysis. The class given is functional, cell-based. In short, it runs like this: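 SCC4 cells were pre-incubated with or without EBSS for 30 min, then given 10 μM compound, with 10 μM chloroquine as reference, for 3 h. LC3-I/II was assessed by Western blot with GAPDH loading control. The LC3-II/LC3-I ratio came from densitometry, as mean ± SEM of four experiments, with an unpaired one-tailed t-test.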

Data set [7] deals with SCC-4. Nature of the data set: Induction of autophagy in human SCC-4 cells assessed as decrease in UlK1 protein level at 10 uM in measured after 24 hrs by Immunoblotting analysis. The class given is functional, cell-based. The procedure, abridged:
(§2)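 SCC4 cells under basal conditions were treated at 10 μM for 24 h. Autophagy-related proteins were immunoblotted, and densitometry was expressed as a ratio normalised to vehicle control.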

Data set [8] has as its system SCC-4. Nature of the data set: Induction of autophagy in human SCC-4 cells assessed as increase in UlK1 phosphorylation at 10 uM in measured after 24 hrs by Immunoblotting analysis. Format: functional, cell-based. The procedure, abridged: as §2
For data set [9], the system named is HL-60. Nature of the data set: Induction of autophagy in human HL-60 cells assessed as increase in LC3-II protein level at 10 uM measured up to 1 hr by Immunoblotting analysis. The class given is functional, cell-based.
Data set [10] concerns HL-60. Put plainly: Induction of autophagy in human HL-60 cells assessed as increase in LC3-II protein level at 10 uM in presence of chloroquine […] by Immunoblotting analysis. The class given is functional, cell-based.
Data set [11] concerns HeLa. Put plainly: Induction of cell morphological changes in human HeLa cells at 10 uM measured after 3 hrs by LysoTracker Red staining based microscopic analysis. Format: functional. In short, it runs like this: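 Living HeLa cells were treated at 10 μM, or with BafA1 at 300 nM, for 3 h, then incubated with 75 nM LysoTracker red. Cells were imaged by spinning disc microscopy at 37 °C, 5% CO2.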

Data set [12] deals with HeLa. Put plainly: Induction of autophagy in human HeLa cells assessed as increasing number of autophagosomes at 1 to 10 uM incubated for 3 hrs with HBSS medium by immunofluorescence based laser scanning confocal microscopic analysis. The class given is functional, cell-based. Particulars: dose 1-10 µM. The procedure, abridged:
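HeLa cells were treated in HBSS at 1 or 10 μM, with BafA1 300 nM as reference, for 3 h. After fixation in ice-cold methanol, LC3 and LAMP1 were immunostained. Laser scanning confocal microscopy assessed autophagosome number and LC3/LAMP1 colocalisation.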

For data set [13], the system named is HeLa. Put plainly: Induction of morphological changes in human HeLa cells assessed as golgi complex fragmentation at 10 uM incubated for 3 hrs by phalloidin staining based laser scanning confocal microscopic analysis. The class given is functional, cell-based. The procedure, abridged:
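HeLa cells in growth medium were treated at 1 or 10 μM, with BafA1 300 nM as reference, for 3 h. Cells were fixed in 4% PFA, stained with anti-GM130 for the Golgi and AF647-phalloidin for actin, and imaged by laser scanning confocal microscopy.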

Data set [14] has as its target Mitogen-activated protein kinase; ERK1/ERK2 (Homo sapiens) (UniProt P27361+P28482). Put plainly: Inhibition of ERK1/2 phosphorylation in human HL-60 cells at 10 uM measured after 2 hrs by Immunoblotting analysis. The class given is cell-based. In short, it runs like this:
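HL-60 cells were treated at 10 μM or with DMSO vehicle for 2 h. Phospho-NF-κB and phospho-Erk1/2 were immunoblotted and quantified by densitometry relative to β-tubulin. Data are mean ± SD (n = 2), analysed by one-way ANOVA.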

Data set [15] is described as follows: Aqueous solubility of the compound in pH 3 measured after 24 hrs by HPLC/DAD/UV analysis. The class given is physicochemical. To be noted: aqueous solution at pH 3, pH 3. In short, it runs like this:
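Solubility in aqueous buffer at pH 3, measured by HPLC after 24 h.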

A short description of data set [16]: Metabolic stability in human liver microsomes assessed as half life by HPLC analysis. The class given is ADME, Microsome. The procedure, abridged: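 Compound incubated with human liver microsomes plus an NADPH-generating system. Log % of compound recovered (100% at 0 min) was plotted against incubation time and fitted to a monoexponential decay. Controls were boiled microsomes, or microsomes without NADPH-GS, at 37 °C for 60 min.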

Mitogen-activated protein kinase; ERK1/ERK2 (Homo sapiens), sequence (P27361 whole entry, looked up): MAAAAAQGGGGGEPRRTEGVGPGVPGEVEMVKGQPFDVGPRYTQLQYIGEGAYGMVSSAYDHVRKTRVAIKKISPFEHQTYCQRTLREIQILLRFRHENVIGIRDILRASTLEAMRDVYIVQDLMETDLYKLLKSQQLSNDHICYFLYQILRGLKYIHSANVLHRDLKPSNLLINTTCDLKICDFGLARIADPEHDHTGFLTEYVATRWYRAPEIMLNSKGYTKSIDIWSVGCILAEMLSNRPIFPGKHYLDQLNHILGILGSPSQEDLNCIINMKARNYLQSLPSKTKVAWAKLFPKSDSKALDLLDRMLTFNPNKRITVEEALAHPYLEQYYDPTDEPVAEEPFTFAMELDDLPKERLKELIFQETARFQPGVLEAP
Mitogen-activated protein kinase; ERK1/ERK2 (Homo sapiens), sequence (P28482 whole entry, looked up): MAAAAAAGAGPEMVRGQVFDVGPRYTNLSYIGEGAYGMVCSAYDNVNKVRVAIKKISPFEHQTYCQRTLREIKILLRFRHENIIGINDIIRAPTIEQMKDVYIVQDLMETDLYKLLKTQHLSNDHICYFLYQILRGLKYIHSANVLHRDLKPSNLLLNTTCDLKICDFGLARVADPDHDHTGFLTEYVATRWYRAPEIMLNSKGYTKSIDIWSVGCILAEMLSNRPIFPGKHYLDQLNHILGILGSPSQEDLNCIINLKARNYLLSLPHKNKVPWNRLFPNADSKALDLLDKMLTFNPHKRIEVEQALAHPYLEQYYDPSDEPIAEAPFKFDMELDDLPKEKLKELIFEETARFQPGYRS

Regarding `CN1CCN(C(=O)OC2=C(c3cccc4ncccc34)Oc3cc4ccccc4cc3-n3cccc32)CC1`, the results for the Activity entry in data set [1], in data set [4] and in [5] were “>=70%”, “Non-Toxic” and “Non-Toxic”, respectively. The outcome in the data set on Emu-TCL1, in the data set on SCC-4 [3], in the data set with KYSE-520 cell line, on Tubulin (Homo sapiens), in the data set on SCC-4 [6] and with SCC-4 [7] was Active. Besides, the outcome in the data set with SCC-4 [8], in the data set on HL-60 [9], in the data set on HL-60 [10], with HeLa [11], in the data set on HeLa [12] and in the data set on HeLa [13] was Active. For the same compound, the IC50 with SCC-4 [2] was 540 nM; in the data set on Ca9-22 it was 130 nM; with A549, 774 nM. Also, the inhibition result in data set [14] was “Active”. Moreover, the solubility at 24 h in [15] came out at 204 µM (≈ 103 µg/mL). In [16], the half-life stood at 0.513 h.

Regarding `O=C(OC1=C(c2cccc3ncccc23)Oc2cc3ccccc3cc2-n2cccc21)C1CCNCC1`, the Activity result in data set [1] is recorded as “>=70%”; in data set [4], “Non-Toxic”; in [5], “Non-Toxic”. Also, the result with Emu-TCL1, with SCC-4 [3], with KYSE-520 cell line, at Tubulin (Homo sapiens), in the data set on SCC-4 [6] and with SCC-4 [7] was Active. Besides, the outcome in the data set with SCC-4 [8], with HL-60 [9], with HL-60 [10], in the data set on HeLa [11], in the data set on HeLa [12] and in the data set on HeLa [13] was Active. The figures for the IC50 with SCC-4 [2], with Ca9-22 and in the data set on A549 were 850 nM, 2000 nM and 6150 nM, respectively. Further, the inhibition entry in data set [14] is “Active”. The compound also displayed a solubility at 24 h in data set [15] of 271 µM (≈ 132 µg/mL). The half-life in data set [16] turned out to be 1.52 h.
